Data reported in ChEMBL document CHEMBL3621099, “Design and synthesis of carbazole carboxamides as promising inhibitors of Bruton's tyrosine kinase (BTK) and Janus kinase 2 (JAK2)” (Bioorg Med Chem Lett, 2015).

Tests used:
[1] = biological target: T1, Tyrosine-protein kinase Tec (Homo sapiens, UniProt P42680); experiment: Inhibition of TEC (unknown origin)
T1 sequence (P42680 whole entry): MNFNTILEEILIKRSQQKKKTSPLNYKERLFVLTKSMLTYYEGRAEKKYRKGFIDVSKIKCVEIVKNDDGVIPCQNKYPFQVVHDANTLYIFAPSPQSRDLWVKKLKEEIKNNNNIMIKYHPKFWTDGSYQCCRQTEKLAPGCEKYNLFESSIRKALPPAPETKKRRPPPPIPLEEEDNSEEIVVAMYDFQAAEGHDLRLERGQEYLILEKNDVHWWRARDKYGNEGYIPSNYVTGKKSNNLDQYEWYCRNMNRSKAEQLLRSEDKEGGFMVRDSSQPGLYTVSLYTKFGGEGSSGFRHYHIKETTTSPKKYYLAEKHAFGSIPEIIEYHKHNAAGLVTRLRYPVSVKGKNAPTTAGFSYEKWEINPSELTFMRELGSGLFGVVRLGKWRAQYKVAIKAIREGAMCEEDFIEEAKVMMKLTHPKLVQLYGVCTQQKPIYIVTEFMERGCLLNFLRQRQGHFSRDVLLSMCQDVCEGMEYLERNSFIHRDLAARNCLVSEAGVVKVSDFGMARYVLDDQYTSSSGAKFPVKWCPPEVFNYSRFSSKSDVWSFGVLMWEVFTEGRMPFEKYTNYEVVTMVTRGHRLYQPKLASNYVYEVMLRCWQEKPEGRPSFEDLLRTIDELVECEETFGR

[2] = biological target: Tyrosine-protein kinase Lck (Homo sapiens, UniProt P06239); experiment: Inhibition of LCK (unknown origin)
Sequence of Tyrosine-protein kinase Lck (P06239 whole entry): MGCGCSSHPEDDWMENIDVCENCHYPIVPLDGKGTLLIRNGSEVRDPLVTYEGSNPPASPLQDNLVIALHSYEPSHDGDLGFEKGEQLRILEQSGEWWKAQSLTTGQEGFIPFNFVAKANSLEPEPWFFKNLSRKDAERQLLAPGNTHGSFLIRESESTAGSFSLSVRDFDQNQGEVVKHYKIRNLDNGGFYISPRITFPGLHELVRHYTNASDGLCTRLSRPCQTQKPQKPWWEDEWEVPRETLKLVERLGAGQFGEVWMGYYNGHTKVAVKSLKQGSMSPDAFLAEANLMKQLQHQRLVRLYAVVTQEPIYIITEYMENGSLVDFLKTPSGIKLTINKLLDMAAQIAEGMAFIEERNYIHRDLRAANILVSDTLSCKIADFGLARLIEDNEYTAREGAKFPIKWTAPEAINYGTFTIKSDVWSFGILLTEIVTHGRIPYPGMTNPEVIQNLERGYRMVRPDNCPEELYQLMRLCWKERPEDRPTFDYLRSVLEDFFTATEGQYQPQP

[3] = biological target: T2, Aurora kinase A (Homo sapiens, UniProt O14965); experiment: Inhibition of Aurora-A (unknown origin)
T2 sequence (O14965 whole entry): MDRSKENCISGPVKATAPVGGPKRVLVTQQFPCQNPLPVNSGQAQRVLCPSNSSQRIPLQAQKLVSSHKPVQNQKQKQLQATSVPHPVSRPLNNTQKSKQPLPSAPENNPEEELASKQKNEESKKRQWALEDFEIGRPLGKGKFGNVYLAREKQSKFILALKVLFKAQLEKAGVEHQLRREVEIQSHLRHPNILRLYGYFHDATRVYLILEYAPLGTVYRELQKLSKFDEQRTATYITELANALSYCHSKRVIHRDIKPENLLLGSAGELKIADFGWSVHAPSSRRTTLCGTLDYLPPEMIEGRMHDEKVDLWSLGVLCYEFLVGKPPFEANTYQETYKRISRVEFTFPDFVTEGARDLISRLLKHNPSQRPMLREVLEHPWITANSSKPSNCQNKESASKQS

[4] = biological target: Mast/stem cell growth factor receptor Kit (Homo sapiens, UniProt P10721); experiment: Inhibition of cKIT (unknown origin)
Sequence of Mast/stem cell growth factor receptor Kit (P10721 whole entry): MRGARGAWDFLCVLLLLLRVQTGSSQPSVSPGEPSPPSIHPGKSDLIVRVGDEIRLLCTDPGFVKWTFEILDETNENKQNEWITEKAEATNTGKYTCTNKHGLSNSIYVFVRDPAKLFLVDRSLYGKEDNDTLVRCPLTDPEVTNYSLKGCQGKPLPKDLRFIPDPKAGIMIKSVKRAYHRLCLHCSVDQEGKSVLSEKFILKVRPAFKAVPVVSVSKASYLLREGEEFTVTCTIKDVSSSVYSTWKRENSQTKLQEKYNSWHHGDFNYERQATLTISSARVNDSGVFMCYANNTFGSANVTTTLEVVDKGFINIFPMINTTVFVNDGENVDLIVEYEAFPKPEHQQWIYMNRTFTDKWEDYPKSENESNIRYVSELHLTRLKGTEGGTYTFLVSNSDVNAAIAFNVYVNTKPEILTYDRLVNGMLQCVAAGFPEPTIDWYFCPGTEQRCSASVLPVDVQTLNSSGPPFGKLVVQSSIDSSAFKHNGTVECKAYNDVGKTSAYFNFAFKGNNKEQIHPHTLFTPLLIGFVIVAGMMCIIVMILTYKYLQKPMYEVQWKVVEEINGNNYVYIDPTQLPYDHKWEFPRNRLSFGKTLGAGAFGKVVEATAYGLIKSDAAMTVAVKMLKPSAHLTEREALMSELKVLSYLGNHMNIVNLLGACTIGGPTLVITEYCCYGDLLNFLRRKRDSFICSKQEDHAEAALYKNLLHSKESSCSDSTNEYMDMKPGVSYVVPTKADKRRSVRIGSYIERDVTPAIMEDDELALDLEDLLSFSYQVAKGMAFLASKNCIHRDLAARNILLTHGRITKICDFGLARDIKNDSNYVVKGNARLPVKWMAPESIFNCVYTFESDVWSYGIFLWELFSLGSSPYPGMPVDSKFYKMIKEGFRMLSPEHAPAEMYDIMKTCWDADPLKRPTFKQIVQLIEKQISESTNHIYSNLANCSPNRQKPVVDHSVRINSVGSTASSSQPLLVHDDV

[5] = biological target: Tyrosine-protein kinase JAK2 (Homo sapiens, UniProt O60674); experiment: Inhibition of JAK2 (unknown origin)
Sequence of Tyrosine-protein kinase JAK2 (O60674 whole entry): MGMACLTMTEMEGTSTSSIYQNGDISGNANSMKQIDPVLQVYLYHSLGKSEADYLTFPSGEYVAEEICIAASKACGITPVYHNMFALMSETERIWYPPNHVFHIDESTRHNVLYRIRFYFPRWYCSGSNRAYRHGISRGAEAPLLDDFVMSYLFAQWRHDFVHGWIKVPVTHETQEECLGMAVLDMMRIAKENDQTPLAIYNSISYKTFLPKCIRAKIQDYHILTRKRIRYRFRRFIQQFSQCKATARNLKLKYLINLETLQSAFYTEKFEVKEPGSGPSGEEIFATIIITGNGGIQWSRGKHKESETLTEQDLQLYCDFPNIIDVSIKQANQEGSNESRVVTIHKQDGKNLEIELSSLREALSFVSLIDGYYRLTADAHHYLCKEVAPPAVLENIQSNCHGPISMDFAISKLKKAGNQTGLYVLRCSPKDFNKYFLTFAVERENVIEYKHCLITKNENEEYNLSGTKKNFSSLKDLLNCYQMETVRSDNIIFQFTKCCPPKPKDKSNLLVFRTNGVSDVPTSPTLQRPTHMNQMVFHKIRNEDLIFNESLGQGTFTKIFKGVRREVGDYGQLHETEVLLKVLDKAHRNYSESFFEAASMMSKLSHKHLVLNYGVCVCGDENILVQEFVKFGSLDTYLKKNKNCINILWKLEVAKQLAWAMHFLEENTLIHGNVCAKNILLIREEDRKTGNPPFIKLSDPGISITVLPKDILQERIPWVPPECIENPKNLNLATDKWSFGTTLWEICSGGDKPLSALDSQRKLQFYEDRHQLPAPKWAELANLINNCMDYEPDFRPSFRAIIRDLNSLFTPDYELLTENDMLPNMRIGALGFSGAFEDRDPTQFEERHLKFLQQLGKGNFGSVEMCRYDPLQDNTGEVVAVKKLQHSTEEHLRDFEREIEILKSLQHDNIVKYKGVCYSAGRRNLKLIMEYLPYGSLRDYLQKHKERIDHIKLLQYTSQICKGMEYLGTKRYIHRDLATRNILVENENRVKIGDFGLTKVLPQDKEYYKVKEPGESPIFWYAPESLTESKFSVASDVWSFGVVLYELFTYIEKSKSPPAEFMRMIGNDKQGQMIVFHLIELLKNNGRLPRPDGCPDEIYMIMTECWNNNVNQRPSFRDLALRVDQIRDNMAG

[6] = biological target: T3, Cytoplasmic tyrosine-protein kinase BMX (Homo sapiens, UniProt P51813); experiment: Inhibition of BMX (unknown origin)
T3 sequence (P51813 whole entry): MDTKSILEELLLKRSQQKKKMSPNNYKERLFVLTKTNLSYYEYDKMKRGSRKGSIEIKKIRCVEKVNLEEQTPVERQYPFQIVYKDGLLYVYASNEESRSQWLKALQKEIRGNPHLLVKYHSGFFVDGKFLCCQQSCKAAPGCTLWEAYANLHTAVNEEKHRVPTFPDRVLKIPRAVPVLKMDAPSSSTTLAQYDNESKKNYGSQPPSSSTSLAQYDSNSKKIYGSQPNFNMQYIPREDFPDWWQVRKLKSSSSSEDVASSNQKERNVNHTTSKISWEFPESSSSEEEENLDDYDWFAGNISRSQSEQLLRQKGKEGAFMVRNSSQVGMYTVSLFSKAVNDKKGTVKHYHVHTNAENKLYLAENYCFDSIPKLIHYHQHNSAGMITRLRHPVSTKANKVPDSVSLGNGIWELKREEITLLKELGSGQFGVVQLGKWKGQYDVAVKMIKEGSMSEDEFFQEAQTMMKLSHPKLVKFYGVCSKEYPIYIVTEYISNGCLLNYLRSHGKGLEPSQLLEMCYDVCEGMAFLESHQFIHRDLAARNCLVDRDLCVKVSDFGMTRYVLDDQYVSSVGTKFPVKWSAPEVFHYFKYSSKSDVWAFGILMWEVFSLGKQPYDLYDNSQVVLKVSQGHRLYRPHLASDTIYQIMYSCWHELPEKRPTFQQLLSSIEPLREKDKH

[7] = biological target: T4, Tyrosine-protein kinase ITK/TSK (Homo sapiens, UniProt Q08881); experiment: Inhibition of ITK (unknown origin)
T4 sequence (Q08881 whole entry): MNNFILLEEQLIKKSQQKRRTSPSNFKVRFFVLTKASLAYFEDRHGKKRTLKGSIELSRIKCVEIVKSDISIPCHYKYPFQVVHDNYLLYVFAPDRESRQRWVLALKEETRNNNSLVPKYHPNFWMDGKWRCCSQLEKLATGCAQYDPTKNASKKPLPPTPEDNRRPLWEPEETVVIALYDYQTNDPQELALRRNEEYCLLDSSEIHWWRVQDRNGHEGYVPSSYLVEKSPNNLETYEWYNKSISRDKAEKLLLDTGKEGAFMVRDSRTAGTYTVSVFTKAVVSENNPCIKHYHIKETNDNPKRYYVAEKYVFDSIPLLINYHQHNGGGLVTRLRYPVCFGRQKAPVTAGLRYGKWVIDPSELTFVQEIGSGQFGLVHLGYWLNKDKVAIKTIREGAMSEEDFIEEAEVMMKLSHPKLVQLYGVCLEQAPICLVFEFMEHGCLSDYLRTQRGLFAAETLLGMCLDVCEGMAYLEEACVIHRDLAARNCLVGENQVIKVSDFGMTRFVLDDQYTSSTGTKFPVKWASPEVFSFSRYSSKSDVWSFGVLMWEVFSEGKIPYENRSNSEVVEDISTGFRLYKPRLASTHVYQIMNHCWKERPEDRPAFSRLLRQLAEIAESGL

[8] = biological target: Non-receptor tyrosine-protein kinase TYK2 (Homo sapiens, UniProt P29597); experiment: Inhibition of TYK2 (unknown origin)
Sequence of Non-receptor tyrosine-protein kinase TYK2 (P29597 whole entry): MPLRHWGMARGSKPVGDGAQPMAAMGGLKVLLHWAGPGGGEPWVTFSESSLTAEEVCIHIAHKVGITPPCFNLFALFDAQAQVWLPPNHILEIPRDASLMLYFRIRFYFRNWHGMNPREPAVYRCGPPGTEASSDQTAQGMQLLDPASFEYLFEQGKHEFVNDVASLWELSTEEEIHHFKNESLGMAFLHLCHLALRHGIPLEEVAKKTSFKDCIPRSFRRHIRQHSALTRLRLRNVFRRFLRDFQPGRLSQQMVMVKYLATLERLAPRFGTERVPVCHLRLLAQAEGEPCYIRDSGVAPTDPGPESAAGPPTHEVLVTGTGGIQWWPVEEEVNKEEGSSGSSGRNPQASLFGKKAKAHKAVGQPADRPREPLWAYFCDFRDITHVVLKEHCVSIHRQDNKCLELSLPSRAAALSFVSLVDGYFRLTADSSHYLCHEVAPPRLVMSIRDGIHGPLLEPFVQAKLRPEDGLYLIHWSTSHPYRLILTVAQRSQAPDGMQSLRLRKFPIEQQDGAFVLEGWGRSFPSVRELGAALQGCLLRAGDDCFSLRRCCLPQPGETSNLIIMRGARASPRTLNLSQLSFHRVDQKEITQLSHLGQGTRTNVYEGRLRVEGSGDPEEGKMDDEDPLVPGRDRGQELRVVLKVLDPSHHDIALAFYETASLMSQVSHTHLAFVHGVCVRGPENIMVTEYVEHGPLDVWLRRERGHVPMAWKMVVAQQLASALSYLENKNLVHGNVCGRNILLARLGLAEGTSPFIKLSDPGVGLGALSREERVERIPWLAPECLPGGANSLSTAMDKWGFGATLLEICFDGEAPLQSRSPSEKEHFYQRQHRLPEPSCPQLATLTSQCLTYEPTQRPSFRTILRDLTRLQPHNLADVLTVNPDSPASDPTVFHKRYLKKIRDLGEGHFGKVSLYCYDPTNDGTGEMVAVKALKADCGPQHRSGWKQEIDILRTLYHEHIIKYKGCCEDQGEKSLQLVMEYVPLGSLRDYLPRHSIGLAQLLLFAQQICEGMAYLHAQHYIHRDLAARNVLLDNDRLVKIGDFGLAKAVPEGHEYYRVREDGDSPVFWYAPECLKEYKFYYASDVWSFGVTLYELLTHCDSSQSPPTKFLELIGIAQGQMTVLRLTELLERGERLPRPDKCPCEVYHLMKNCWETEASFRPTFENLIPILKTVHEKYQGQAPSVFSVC

[9] = biological target: Tyrosine-protein kinase Lyn (Homo sapiens, UniProt P07948); experiment: Inhibition of LYNa (unknown origin)
Sequence of Tyrosine-protein kinase Lyn (P07948 whole entry): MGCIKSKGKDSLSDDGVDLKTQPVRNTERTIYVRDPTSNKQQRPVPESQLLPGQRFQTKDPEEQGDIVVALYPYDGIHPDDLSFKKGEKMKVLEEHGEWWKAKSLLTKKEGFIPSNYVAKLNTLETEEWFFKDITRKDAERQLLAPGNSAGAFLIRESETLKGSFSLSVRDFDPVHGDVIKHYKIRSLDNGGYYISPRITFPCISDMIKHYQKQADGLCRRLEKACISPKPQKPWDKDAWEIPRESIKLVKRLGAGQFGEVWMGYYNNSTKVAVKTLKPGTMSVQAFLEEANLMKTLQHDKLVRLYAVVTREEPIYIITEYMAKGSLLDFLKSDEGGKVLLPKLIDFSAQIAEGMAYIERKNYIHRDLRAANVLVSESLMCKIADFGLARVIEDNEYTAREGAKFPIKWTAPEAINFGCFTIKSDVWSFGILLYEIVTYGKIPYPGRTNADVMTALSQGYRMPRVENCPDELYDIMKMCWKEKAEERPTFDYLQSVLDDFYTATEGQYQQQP

[10] = biological target: T5, Tyrosine-protein kinase TXK (Homo sapiens, UniProt P42681); experiment: Inhibition of TXK (unknown origin)
T5 sequence (P42681 whole entry): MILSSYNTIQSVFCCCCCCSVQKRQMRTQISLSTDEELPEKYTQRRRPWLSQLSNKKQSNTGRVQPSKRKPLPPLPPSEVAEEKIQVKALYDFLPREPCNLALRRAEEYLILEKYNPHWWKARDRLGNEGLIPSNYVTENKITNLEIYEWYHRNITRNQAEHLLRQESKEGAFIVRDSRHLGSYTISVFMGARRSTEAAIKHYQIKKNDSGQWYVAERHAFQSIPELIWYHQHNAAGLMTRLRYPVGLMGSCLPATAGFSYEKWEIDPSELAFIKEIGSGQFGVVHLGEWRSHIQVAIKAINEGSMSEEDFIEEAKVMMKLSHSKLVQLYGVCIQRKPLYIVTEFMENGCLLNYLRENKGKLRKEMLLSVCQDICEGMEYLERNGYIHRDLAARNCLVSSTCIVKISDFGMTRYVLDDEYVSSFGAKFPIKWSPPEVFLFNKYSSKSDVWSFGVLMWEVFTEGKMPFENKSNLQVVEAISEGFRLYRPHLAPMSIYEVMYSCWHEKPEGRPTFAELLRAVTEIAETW

[11] = biological target: Cyclin-dependent kinase 2 (Homo sapiens, UniProt P24941); experiment: Inhibition of CDK2 (unknown origin)
[12] = AUC in mouse at 10 mg/kg, po; format: ADME, organism-based; conditions: in vivo
[13] = biological target: Tyrosine-protein kinase BTK (Homo sapiens, UniProt Q06187); experiment: Inhibition of human recombinant BTK
Sequence of Tyrosine-protein kinase BTK (Q06187 whole entry): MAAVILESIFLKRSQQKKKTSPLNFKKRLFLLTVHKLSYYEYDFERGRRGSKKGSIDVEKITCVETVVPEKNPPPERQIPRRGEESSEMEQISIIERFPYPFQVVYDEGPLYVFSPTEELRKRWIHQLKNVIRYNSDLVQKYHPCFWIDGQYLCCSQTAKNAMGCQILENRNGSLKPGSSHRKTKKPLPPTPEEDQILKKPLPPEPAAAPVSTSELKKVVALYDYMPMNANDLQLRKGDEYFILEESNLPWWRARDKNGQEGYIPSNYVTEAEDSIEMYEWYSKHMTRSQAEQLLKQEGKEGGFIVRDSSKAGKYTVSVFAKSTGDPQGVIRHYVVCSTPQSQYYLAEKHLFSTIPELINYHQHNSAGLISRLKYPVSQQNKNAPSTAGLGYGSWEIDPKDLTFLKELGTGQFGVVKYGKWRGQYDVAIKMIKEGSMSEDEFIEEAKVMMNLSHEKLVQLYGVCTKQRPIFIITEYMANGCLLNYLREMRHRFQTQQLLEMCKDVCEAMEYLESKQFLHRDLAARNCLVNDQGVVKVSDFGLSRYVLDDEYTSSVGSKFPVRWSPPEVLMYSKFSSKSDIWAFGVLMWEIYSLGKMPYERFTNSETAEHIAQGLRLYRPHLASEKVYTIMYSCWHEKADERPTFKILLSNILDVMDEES

[14] = Drugrecovery in human liver microsomes after 10 mins; format: ADME
Outline: (§1)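 Test compound at 0.5 μM was incubated with human, rat or mouse liver microsomes for 10 minutes at 37 °C. The readout was the percentage of unchanged compound recovered after incubation.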

[15] = Drugrecovery in rat liver microsomes after 10 mins; format: ADME; outline: as §1
[16] = Drugrecovery in mouse liver microsomes after 10 mins; format: ADME; outline: as §1

Question: For `CC(=O)Nc1cccc(-c2ccc(C(N)=O)c3[nH]c4cc(C(=O)N5CCN(C)CC5)ccc4c23)c1C`, which IC50 [1] is on record?
Answer: 162 nM

Question: What about the IC50 [2] of the same molecule?
Answer: 108 nM

Question: What about the IC50 [3] of the same molecule?
Answer: > 2000 nM

Question: What about the IC50 [4] of the same molecule?
Answer: 471 nM

Question: And the IC50 [5]?
Answer: 212 nM

Question: What about the IC50 [6] of the same molecule?
Answer: 193 nM

Question: What about the IC50 [7] of the same molecule?
Answer: 55 nM

Question: What about the IC50 [8] of the same molecule?
Answer: > 2000 nM

Question: And the IC50 [9]?
Answer: 204 nM

Question: What about the IC50 [10] of the same molecule?
Answer: 172 nM

Question: What about the IC50 [11] of the same molecule?
Answer: 2700 nM

Question: What does the source list for `CN1CCN(C(=O)c2ccc3c(c2)[nH]c2c(C(N)=O)ccc(-c4ccccc4F)c23)CC1`?
Answer: IC50 [1]: 116 nM; IC50 [2]: 81 nM; IC50 [3]: 444 nM; AUC [12]: 25.6 µM·h; IC50 [4]: 41 nM; IC50 [6]: 119 nM; IC50 [7]: 39 nM; IC50 [8]: 753 nM; IC50 [13]: 15 nM; IC50 [9]: 68 nM; IC50 [10]: 119 nM; IC50 [11]: 610 nM

Question: For `CC(C)(C)c1ccc(C(=O)N[C@@H]2CCCN(c3ccc(C(N)=O)c(Nc4ccc(C(=O)N5CCOCC5)cc4)n3)C2)cc1`, which remaining at 10 min [14] is on record?
Answer: < 3%

Question: And the remaining at 10 min [15]?
Answer: < 3%

Question: What about the remaining at 10 min [16] of the same molecule?
Answer: < 3%

Question: With `CN1CCN(C(=O)c2ccc3c(c2)[nH]c2c(C(N)=O)ccc(-c4cccc(NC(=O)c5ccc(N(C)C)cc5)c4F)c23)CC1` as the molecule, how does the IC50 [1] read?
Answer: 41 nM

Question: What about the IC50 [2] of the same molecule?
Answer: 569 nM

Question: And the IC50 [3]?
Answer: 493 nM

Question: What about the IC50 [4] of the same molecule?
Answer: 1050 nM

Question: What about the IC50 [6] of the same molecule?
Answer: 109 nM

Question: What about the IC50 [7] of the same molecule?
Answer: 115 nM

Question: And the IC50 [8]?
Answer: 14300 nM

Question: And the IC50 [13]?
Answer: 3 nM

Question: And the IC50 [9]?
Answer: 824 nM

Question: What about the IC50 [10] of the same molecule?
Answer: 95 nM

Question: What about the IC50 [11] of the same molecule?
Answer: > 50000 nM
